# Bioassay records deposited in PubChem by SRMLSC.
# PostGolgi yeast: growth inhibition of a yeast mutant, post-Golgi transport screen; 98,000 compounds, 0.9% hits; inhibition, % at 10 µM; post-Golgi transport phenotypic cell assay;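 note: yeast cells grown in 1536-well plates; yeast grown about 18 h at 30C before absorbance read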
# PostGolgi ctrl: inhibits growth of the yeast control strain | efflux-deficient yeast background strain, growth absorbance A615, 16 h | inhibition, % at 10 µM | 98,000 compounds, 5% hits | AID 738
# Yeast lifespan up: yeast lifespan extension | AID 775 | S. cerevisiae growth with nicotinamide, OD615; deaD strain in restrictive glucose medium | 130,000 compounds, 0.68% hits | inhibition of the nicotinamide effect, % at 10 µM;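 active = inhibition above a set limit, placed 3 SD over the median of all compounds, cut at about 26% in these data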;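 note: 0% = nicotinamide-treated wells and 100% = cells grown without nicotinamide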
#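 Material: Modified budding yeast, DeaD strain | Medium: Restrictive glucose medium | Probe or stimulus: 1.5 mM nicotinamide | Dosing: Single dose 10 µM compound, 0.25% DMSO | Times: 48 h at 30 °C | Technique: OD615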
# Yeast growth inh: yeast BB579 growth reduction in restrictive medium; inhibition, % at 10 µM; S. cerevisiae BB579 growth, OD615, 48 h; 140,000 compounds, 0.51% hits; AID 804;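 active = inhibition above a set limit, 3 SD over the mean compound inhibition, cut at about 44% in these data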
#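 controls = amphotericin B 10 µg/mL, positive | assay system = DeaD yeast strain BB579 | schedule = 48 h compound exposure at 30 °C after 4 h preincubation | detection = OD615 turbidity measurement | medium = restrictive CSMM-D medium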
# Active calls of the source: *; . = no result given. This excerpt belongs to a sample that is enriched for hits. Cut-off read from the data, not from the text of the source, unless noted: active = inhibition above about 30%; inactive = the rest.
SMILES,PostGolgi yeast,PostGolgi ctrl,Yeast lifespan up,Yeast growth inh
O=C(c1ccccc1)[C@H]1CC=CC[C@H]1C(=O)O,-7,2,2,-13
Cc1cc(C)cc(CC2CC(=O)N(c3ccc(Cl)cn3)C2=O)c1 (configuration not stated),-6,6,43*,-25
COc1cc(SC)ccc1C(=O)NCc1ccc(C)cc1,44*,24,-23,-14
Clc1c(CSc2nc3ccccc3o2)nc2sccn12,-2,36*,-19,-66
Cc1ccc(-c2nnc(N3CCN(C(=O)CSc4ncn[nH]4)CC3)c3ccccc23)cc1,5,-3,-10,-64
Cc1cc(C(=O)CSc2nc3ccccc3[nH]2)c(C)n1C,11,7,-28,-42
COc1ccc2c(c1)[nH]c1c(Cl)ncnc12,.,.,-10,61*
OC1(c2ccccc2)C/C(=N\n2cnnc2)C=C1c1ccccc1 (configuration not stated),-10,12,-23,-29
CCN1CCc2c(C#N)c(N3CCCCC3)nc(NCc3ccccc3)c2C1,7,4,-30,8
Cc1ccc(C(C2C(=O)CC(C)(C)CC2=O)C2C(=O)CC(C)(C)CC2=O)s1,-6,-10,34*,-40
Cc1c(C(=O)NCc2ccccn2)oc2ccccc12,10,11,-9,-44
CC(C)Cn1c(-c2ccccc2F)n[nH]c1=S,8,33*,-18,-49
COc1ccccc1S(=O)(=O)Cc1ccc(C(=O)N2CCN(c3ccc(C)cc3)C(C)C2)o1 (configuration not stated),3,10,-13,2
CCOc1cccc(Oc2ccc(C(F)(F)F)cn2)c1,2,34*,-11,-21
OC(COc1ccc2ccccc2c1)CN1CCN(c2ccc(F)cc2)CC1 (configuration not stated),1,20,-4,-29
CCOC(=O)Nc1ccc2c(C)cc(=O)oc2c1,0,33*,-17,-5
CC(C)C(C)(C#N)NC(=O)CSc1ncnc2sc(-c3ccccc3)cc12 (configuration not stated),-12,40*,-2,-32
N#Cc1cccc(-c2cn(S(=O)(=O)c3ccc(Cl)cc3)nc2N)c1,-7,31*,-9,-36
Cc1nn(-c2nc3ccccc3[nH]2)c(N)c1-c1ccc(Cl)cc1,-2,72*,-29,-25
COc1ccc(NC(=O)C(=O)N/N=C/c2cc(C)n(-c3cccc(Cl)c3Cl)c2C)c(OC)c1,3,4,0,-36
OC(Cn1ccnc1)c1ccc(Cl)cc1Cl (configuration not stated),76*,24,-7,-22
O=C(O)CC(c1ccc(Cl)cc1)n1cccc1 (configuration not stated),-7,-4,-16,-39
Clc1ccc(C2=Nn3c(nnc3-c3n[nH]c4c3CCC4)SC2)cc1Cl,14,38*,-6,-31
Cc1cc(C(=O)CSc2nc3ccc(Cl)cc3[nH]2)c(C)n1C,55*,84*,-9,-49
CC(NC(=O)Nc1ccccc1)C(c1cccs1)N1CCOCC1 (configuration not stated),-1,-5,-5,-27
SMILES,PostGolgi yeast,PostGolgi ctrl,Yeast lifespan up,Yeast growth inh
Cc1nnc2n(Cc3ccccc3)c(=O)c3c4c(sc3n12)COC(C(C)C)C4 (configuration not stated),3,71*,-10,-5
Cc1cc(C)n(-c2nc(NC(C)(C)C)nc(NC(C)(C)C)n2)n1,9,41*,-6,-24
COc1ccc(C2=NN(c3nc(-c4ccccc4)c(CC(=O)O)s3)C(c3ccco3)C2)cc1 (configuration not stated),.,.,31*,-13
Cc1ccc(N(C(C)C(=O)N2CCCCC2)S(C)(=O)=O)cc1C (configuration not stated),-8,-8,-2,-24
N#CC(C#N)=C/C(C#N)=C(/N)N1CCN(c2ccc(Cl)cc2)CC1,47*,31*,-19,-42
C=CCc1ccccc1OCC(O)CN1CCN(Cc2ccc3c(c2)OCO3)CC1 (configuration not stated),99*,45*,-7,-49
Cc1ccc(/C=C/C(=O)c2c(C)nc3ccccn23)cc1,-2,33*,-28,-24
CCn1nc(C(=O)OCC(=O)c2cc(C)n(Cc3cccs3)c2C)c2ccccc2c1=O,-25,42*,-1,-36
O=C(CSc1nc2ccccc2c(=O)[nH]1)Nc1ccc(S(=O)(=O)N2CCCC2)cc1,21,7,-8,-49
CC(NC(=O)Cc1ccccc1)c1nc2ccccc2[nH]1 (configuration not stated),-3,33*,3,16
COc1ccc(S(=O)(=O)Cc2ccc(C(=O)N3CCN(c4cccc(C)c4)C(C)C3)o2)cc1 (configuration not stated),-8,47*,-10,-14
O=C(CCC(=O)OCC(=O)c1ccc(Br)cc1)Nc1ccc(Br)c2cccnc12,5,38*,-2,-24
Cn1cccc1/C=C1\CCC/C(=C\c2cccn2C)C1=O,10,41*,-14,-10
COc1ccccc1N1CCN(c2nc3ccccn3c(=O)c2C=O)CC1,-4,0,-6,-21
C=CCNc1nc(Cl)nc(Nc2ccc(OCC)cc2)n1,.,.,-6,-29
O=C1CC(N(CCc2ccccc2)C(=S)Nc2cc(Cl)ccc2Cl)C(=O)N1c1c(Cl)cccc1Cl (configuration not stated),5,-3,-10,-39
O=C(COC(=O)c1ccc(-c2ccccc2)cc1)Nc1ccccc1-c1ccccc1,.,.,5,-30
Cc1ccc(OC(=O)c2ccc(N3CCOCC3)c([N+](=O)[O-])c2)cc1,-22,38*,-17,-51
Cc1nnc(-c2cnn(-c3ccccc3)c2N)n1Cc1ccc(F)cc1,0,5,-23,-5
COc1nc(OC)nc(Oc2ccc([N+](=O)[O-])cc2Cl)n1,.,.,-3,-24
CCOc1ccc(N2CC(C(=O)OCC(=O)NCc3ccccc3)CC2=O)cc1 (configuration not stated),-1,15,-3,-5
COc1ccc(C(C)=O)c(Oc2nc(CN3CCOCC3)nc3scc(-c4cccs4)c23)c1,5,42*,-9,-38
c1cncc(-c2nnc(-c3cccnc3)nn2)c1,12,-1,5,53*
C[C@@H]1NC(=O)c2cc([N+](=O)[O-])cc(I)c2OCC[C@@H](C(=O)NC(CC(=O)O)C(N)=O)NC(=O)[C@H](CC(N)=O)NC1=O (some centres not stated),.,.,9,-27
COc1ccccc1NS(=O)(=O)c1cc([N+](=O)[O-])ccc1N/N=C/c1c[nH]c2ccccc12,3,31*,-1,5
O=C(NNS(=O)(=O)c1ccccc1)C1CCN(S(=O)(=O)c2ccc(Cl)cc2)CC1,3,-5,-6,-22
CC1CC(C)CN(C(=O)CSc2nc(Cc3cccs3)nc3ccccc23)C1 (configuration not stated),17,18,1,1
CCOc1ccc(C2C=C(c3ccc(C)cc3)Nc3nnnn32)cc1 (configuration not stated),8,2,-18,-52
O=c1c(Cl)c(Cl)cnn1-c1ccccc1,.,.,40*,16
CC(=O)N1c2ccccc2N(Cc2ccc(C)cc2C)C(=O)C1(C)C,0,27,-9,-6
